From publication PMC6851657 (Clinical Pharmacology and Therapeutics, 2019)
Read-outs that look alike come from different tables or passages of the source.

Legend:
CYP2C9 = CYP2C9 (Homo sapiens, UniProt P11712); type: in vitro ADME
Outline: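 Genotype-specific hepatic intrinsic clearance (CLint,h) was back-calculated from population PK total plasma clearance for each CYP2C9 genotype (*1/*1, *1/*2, *1/*3, *2/*2, *2/*3, *3/*3). Clearance was assumed to be entirely CYP-mediated hepatic metabolism, with purely passive hepatocyte uptake. CLint,h was split across CYP2C9, 3A4, 2B6, 2C8 and 2C19 by in vitro phenotyping fm. fu(mic) was set to 1. Values served as SimCYP PBPK inputs.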

[1] = cited from earlier work; for AUC decrease: coadministration of itraconazole
[2] = ref Novartis data on file, 5, cited from earlier work
[3] = coadministration of rifampin, CYP2C9*1/*1
[4] = coadministration with fluconazole, CYP2C9*1/*1

Chain of CYP2C9 (P11712 whole entry): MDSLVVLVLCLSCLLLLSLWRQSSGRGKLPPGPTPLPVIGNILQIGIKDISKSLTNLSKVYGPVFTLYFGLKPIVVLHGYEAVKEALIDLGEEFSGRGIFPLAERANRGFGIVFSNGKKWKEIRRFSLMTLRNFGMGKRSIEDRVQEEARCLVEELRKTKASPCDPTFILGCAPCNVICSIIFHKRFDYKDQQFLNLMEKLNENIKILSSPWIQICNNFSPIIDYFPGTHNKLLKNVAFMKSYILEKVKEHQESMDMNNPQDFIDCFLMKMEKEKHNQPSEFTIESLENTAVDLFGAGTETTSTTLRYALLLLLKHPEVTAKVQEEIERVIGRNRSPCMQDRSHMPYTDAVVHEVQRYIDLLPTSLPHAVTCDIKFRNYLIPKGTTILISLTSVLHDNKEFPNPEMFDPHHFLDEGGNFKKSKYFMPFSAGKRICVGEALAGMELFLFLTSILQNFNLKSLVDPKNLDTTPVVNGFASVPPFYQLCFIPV

fmCYP2C9 (CYP2C9; CYP2C9*1/*1): 0.804
fmCYP2C9 (CYP2C9; CYP2C9*1/*2): 0.788
fmCYP2C9 (CYP2C9; CYP2C9*1/*3): 0.678
fmCYP2C9 (CYP2C9; CYP2C9*2/*2): 0.727
fmCYP2C9 (CYP2C9; CYP2C9*2/*3): 0.616
Compound: CCc1cc(/C(C)=N/OCc2ccc(C3CCCCC3)c(C(F)(F)F)c2)ccc1CN1CC(C(=O)O)C1 [siponimod]
AUC decrease ([1]; CYP2C9*1/*2): 9–10%
AUC decrease ([1]; CYP2C9*1/*3): 24%
AUC reduction [1, 3]: 57%
Cmax reduction [1, 3]: 45%
AUC increase [1, 4]: increased approximately two fold
Cmax increase [1, 4]: ~ 10%
lower total body clearance from plasma vs CYP2C9*1/*1 ([2]; CYP2C9*1/*3): 35–38%
lower total body clearance from plasma vs CYP2C9*1/*1 ([2]; CYP2C9*2/*2): 20%
lower total body clearance from plasma vs CYP2C9*1/*1 ([2]; CYP2C9*2/*3): 45–48%
lower total body clearance from plasma vs CYP2C9*1/*1 ([2]; CYP2C9*3/*3): 74%
